# Measured values from different studies.
# Lines come from different studies, so protocols differ.
# Target: Glycogen synthase kinase-3 alpha (GSK3A, Homo sapiens, UniProt P49840)
SMILES,assay,conditions,endpoint,value
Nc1ncc(-c2nc(N3CCOCC3)nc(N3CCOCC3)n2)c(C(F)F)n1,"binding, competition with immobilised ligand",10 µM,remaining binding,91%
O=c1[nH]c2ccccc2n1C1CCN(Cc2ccc(-c3[nH]c4cc5ncnc5cc4nc3-c3ccccc3)cc2)CC1,cell-free assay,0.5 µM,remaining signal,100%
Cc1nn(C)cc1-c1nc2c(N3CCN(Cc4ccc(Cl)cc4)CC3)c(Cl)cnc2[nH]1,"binding, competition with immobilised ligand",1 µM,remaining binding,100%
Cn1cc(-c2cccc(N3CCc4c(sc5c4CC(C)(C)C5)C3=O)c2CO)cc(Nc2ccncn2)c1=O,"enzyme activity, inhibitor",1 µM,inhibition,4%
C#Cc1n[nH]c2c(-c3cn([C@@H](C)c4ccccn4)c(=O)[nH]c3=O)cc(F)cc12,"enzyme activity, inhibitor",0.1 µM,inhibition,-0.2%
Cn1cc(-c2cc(F)cc(N3CCn4c(cc5c4CCCC5)C3=O)c2CO)cc(Nc2ccc(N3CCN(C4COC4)CC3)cn2)c1=O,"enzyme activity, inhibitor",0.1 µM,inhibition,19%
COc1ncccc1-c1cnn2ccc(N3CCN(C(=O)OC(C)C)CC3)nc12,"binding, competition with immobilised ligand",1 µM,remaining binding,100%
C#Cc1n[nH]c2c(-c3cn([C@@H](C)c4ccccc4)c(=O)[nH]c3=O)cc(F)cc12,"enzyme activity, inhibitor",0.1 µM,inhibition,-1.9%
Cn1cncc1[C@@](O)(COc1ccc(C#N)cc1-c1ccc(OC(F)(F)F)cc1)c1ccc(C#N)cc1,"cell-free assay, competition with immobilised ligand",1 µM,remaining binding,100%
